Where a chain is given by its changes, count along the chain named. The source made the active and inactive calls.

Experiment [1] concerns the target T1, Potassium channel subfamily K member 2 (Homo sapiens) (UniProt O95069).
T1 sequence (whole entry): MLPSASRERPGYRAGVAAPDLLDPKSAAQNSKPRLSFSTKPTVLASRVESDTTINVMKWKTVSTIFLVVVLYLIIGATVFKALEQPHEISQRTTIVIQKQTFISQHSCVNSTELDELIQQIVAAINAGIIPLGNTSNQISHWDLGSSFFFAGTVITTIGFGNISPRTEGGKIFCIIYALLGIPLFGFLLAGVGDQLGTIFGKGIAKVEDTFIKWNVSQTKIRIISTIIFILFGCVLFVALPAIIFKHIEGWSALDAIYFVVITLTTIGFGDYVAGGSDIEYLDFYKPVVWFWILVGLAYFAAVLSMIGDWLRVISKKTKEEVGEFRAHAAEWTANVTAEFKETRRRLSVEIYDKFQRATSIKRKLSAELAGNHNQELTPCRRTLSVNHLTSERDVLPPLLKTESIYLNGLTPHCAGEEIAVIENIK
Kind of experiment: Activation of recombinant human TREK1 expressed in HEK293T cells assessed as increase in K+ current amplitude measured after compound washout by whole cell voltage clamp electrophysiological analysis. Type of experiment: cell-based. Put shortly: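 HEK-293T cells expressing human TREK-1, whole-cell clamp. Current recorded during extracellular compound application and again after washout.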

Experiment [2] has as its system T2, Potassium channel subfamily K member 2 (Homo sapiens), O95069 [I158A].
T2 sequence (whole entry): T1 sequence (whole entry) with I158A
Kind of experiment: Activation of recombinant human TREK1 I158A mutant expressed in HEK293T cells assessed as increase in K+ current amplitude by whole cell voltage clamp electrophysiological analysis. Type of experiment: cell-based. Put shortly:
(§1)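 Transiently transfected HEK-293T cells, whole-cell voltage clamp. Held at -60 mV, 500-ms ramp -120 to +60 mV. Pipette (mM) 140 KCl, 5 EGTA, 10 HEPES, pH 7.4; external 145 NaCl, 4 KCl, pH 7.3. Compound diluted from 10 mM DMSO stock and applied extracellularly. Current increase over control fitted to concentration–response curves for EC50.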

Experiment [3] has as its system T3, Potassium channel subfamily K member 2 (Homo sapiens), O95069 [F160A].
T3 sequence (whole entry): T1 sequence (whole entry) with F160A
Nature of the experiment: Activation of recombinant human TREK1 F160A mutant expressed in HEK293T cells assessed as increase in K+ current amplitude by whole cell voltage clamp electrophysiological analysis. Format: cell-based. Put shortly: as §1

Experiment [4] relates to Potassium channel subfamily K member 2 (Homo sapiens), O95069 [Y285A]. Kind of experiment: Activation of recombinant human TREK1 Y285A mutant expressed in HEK293T cells assessed as increase in K+ current amplitude by whole cell voltage clamp electrophysiological analysis. Type of experiment: cell-based. Put shortly: as §1
In experiment [5] the target is Potassium channel subfamily K member 2 (Homo sapiens, UniProt O95069, W290A). Nature of the experiment: Activation of recombinant human TREK1 W290A mutant expressed in HEK293T cells assessed as increase in K+ current amplitude by whole cell voltage clamp electrophysiological analysis. Format: cell-based. The gist of the method: as §1
For experiment [6], the target named is Potassium channel subfamily K member 2 (Homo sapiens, UniProt O95069, G275C). Kind of experiment: Activation of recombinant human TREK1 G275C mutant expressed in HEK293T cells assessed as increase in K+ current amplitude by whole cell voltage clamp electrophysiological analysis. Type of experiment: cell-based. Put shortly:
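Human TREK-1 G275C expressed in HEK-293T, whole-cell ramp recordings. Tested with or without MTSET, 1 mM final, diluted from 0.5 M DMSO stock within 120 s of application. Concentration–response curves for EC50, n = 5–19; 10 μM single-point comparison by one-way ANOVA with Tukey test.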

Experiment [7] concerns Mus musculus. Nature of the experiment: Analgesic activity in cerulein-induced mouse model of acute pancreatitis assessed as reduction in pancreatic inflammatory infiltration at 10 mg/kg, ip administered at 2 hrs interval for 10 hrs starting from post-first cerulein challenge and measured 12 hrs post-first cerulein challenge by H and E staining based histopathological analysis. Format: functional, organism-based. The gist of the method: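 Cerulein pancreatitis: 7 hourly i.p. injections of 50 µg/kg; 10 mg/kg compound i.p. at 2, 4, 6, 8 and 10 h. Mice killed at 12 h and pancreas harvested for MPO activity and H&E histology. Ten random fields per slide scored blind by two observers for edema, inflammatory infiltration and acinar necrosis; n = 6.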

In experiment [8] the test system is Mus musculus. Kind of experiment: Analgesic activity in CFA-induced mouse model of chronic inflammatory pain assessed as increase in paw withdrawal latency at 5 mg/kg, ip measured up to 60 mins by Hargreaves test. Type of experiment: functional, organism-based. Put shortly: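 CFA (20 μl) injected subcutaneously into the left hindpaw of mice. Compound given i.p. in 5% DMSO/5% Tween 80/90% saline. Heat withdrawal latency recorded with a 5 min inter-stimulation period.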

Experiment [9] deals with Mus musculus. Kind of experiment: Analgesic activity in mouse model of spared nerve injury assessed as reduction in cold hyperalgesia at 5 mg/kg, ip measured at 7 days interval for up to 21 days post spared nerve injury by cold plantar test. Format: functional, organism-based. Put shortly:
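SNI mice acclimated 3 days on a 6 mm glass plate; compound 5 mg/kg i.p. A dry-ice-packed syringe was applied to the centre of the left hindpaw. Withdrawal latency timed by stopwatch, cut-off 30 s; n = 8–10.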

Potassium channel subfamily K member 2 (Homo sapiens, UniProt O95069, G275C), sequence (O95069 whole entry G275C): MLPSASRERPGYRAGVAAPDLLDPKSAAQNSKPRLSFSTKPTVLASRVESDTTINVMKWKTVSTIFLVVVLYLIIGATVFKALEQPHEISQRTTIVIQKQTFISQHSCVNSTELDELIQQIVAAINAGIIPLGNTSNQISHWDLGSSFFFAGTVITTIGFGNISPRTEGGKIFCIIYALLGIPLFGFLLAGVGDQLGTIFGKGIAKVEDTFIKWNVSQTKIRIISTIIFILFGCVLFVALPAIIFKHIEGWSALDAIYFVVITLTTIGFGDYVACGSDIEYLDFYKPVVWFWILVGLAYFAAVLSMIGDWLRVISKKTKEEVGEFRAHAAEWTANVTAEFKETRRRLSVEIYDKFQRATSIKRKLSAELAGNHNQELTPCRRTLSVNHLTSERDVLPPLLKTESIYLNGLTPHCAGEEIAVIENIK
Potassium channel subfamily K member 2 (Homo sapiens, UniProt O95069, W290A), sequence (O95069 whole entry W290A): as the sequence (O95069 whole entry G275C) above, with C275G, W290A counted along it

By EC50 is commonly meant the midpoint of the concentration-response curve. In the case of `Cc1ccc2nc(-c3ccc(NC(=O)[C@@H]4CC[C@H](C(=O)O)C4)cc3)sc2c1`, the result in experiment [1], in experiment [2], in experiment [3] and in experiment [4] was inactive. The EC50 in experiment [5] came to 3.91 µM; in [6], 15.2 µM. Besides, the result in experiment [7], in [8] and in experiment [9] was Active.
